# MBD2 DNA inh: inhibitors of MBD2 binding to methylated DNA, primary screen, biochemical, TR-FRET, DNA-binding domain, human | Methyl-CpG-binding domain protein 2 (Homo sapiens), Q9UBB5 | MBD2 binding to methylated oligonucleotide | inhibition, % at 4.4 µM | actives 0.31% (n = 370,000) | AID 686964, 2013; in the data active = inhibition above about 13%
# Target sequence (Q9UBB5 whole entry, looked up, the tested form may be a part): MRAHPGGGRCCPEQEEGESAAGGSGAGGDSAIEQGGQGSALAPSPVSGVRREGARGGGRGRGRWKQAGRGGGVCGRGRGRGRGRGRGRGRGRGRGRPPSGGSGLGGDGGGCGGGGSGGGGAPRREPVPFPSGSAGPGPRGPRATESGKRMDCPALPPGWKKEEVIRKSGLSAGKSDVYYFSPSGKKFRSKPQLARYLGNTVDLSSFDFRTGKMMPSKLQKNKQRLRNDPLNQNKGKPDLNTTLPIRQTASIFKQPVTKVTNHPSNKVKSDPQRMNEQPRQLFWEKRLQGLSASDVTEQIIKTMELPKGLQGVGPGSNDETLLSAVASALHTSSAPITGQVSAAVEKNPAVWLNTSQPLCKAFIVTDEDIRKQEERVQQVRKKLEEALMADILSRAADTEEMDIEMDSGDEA
# LEDGF integ inh: blockers of LEDGF/p75-dependent integrase strand transfer – biochemical, TR-FRET, high throughput, primary screen; HIV-1 integrase (with human LEDGF/p75); TR-FRET IN-LEDGF/p75 DNA integration, Eu/Cy5; inhibition, % at 3.7 µM; actives 0.64% (n = 370,000);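 active = inhibition above the screen-wide mean plus 3 SD, cut at about 13% in these data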;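 also: signal is the Cy5 over europium emission ratio at 671 and 618 nm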
# UHRF1 binding: UHRF1 methylated DNA binding inhibitors, primary screen, counter-screen for MBD2 inhibitor project, biochemical, TR-FRET, human UHRF1, single concentration | E3 ubiquitin-protein ligase UHRF1 (Homo sapiens), Q96T88 | UHRF1 binding to methylated oligo | inhibition, % at 4.4 µM | actives 0.75% (n = 370,000); in the data active = inhibition above about 21%;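 also: UHRF1 SRA domain binding a hemimethylated CpG hairpin DNA probe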
# TDP2 inh: human TDP2 enzyme inhibitors, primary screen, biochemical, epi absorbance, recombinant enzyme. Tyrosyl-DNA phosphodiesterase 2 (Homo sapiens), O95551. T5PNP hydrolysis, p-nitrophenol absorbance 415 nm. inhibition, % at 12.8 µM. actives 0.34% (n = 370,000). AID 720702, 2013;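 active = inhibition above the mean of all tested compounds plus 3 SD, set per campaign, cut at about 25% in these data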
#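 Test system: Human TDP2 enzyme | Reagent: 5 mM T5PNP | Compound dosing: 12.8 µM single point, 1% DMSO | Incubation: Enzyme reaction with compound for 2 h at 37 °C | Technique: p-Nitrophenol epi absorbance | Read-out: % inhibition relative to enzyme-containing and enzyme-free wells | Benchmarks: High control without enzyme, low control DMSO plus TDP2 | Replicates: Singlicate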
# NSD2 HMT inh: NSD2 histone methyltransferase inhibitors, primary screen, biochemical, AlphaScreen, single concentration, set 2. NSD2 peptide methylation, 120 min. inhibition, % at 12.5 µM. actives 0.54% (n = 310,000); in the data active = inhibition above about 50%
# Casp6 inh: human caspase-6 inhibitors, primary screen, biochemical, VEID-R110 fluorescence, single point, set 2; inhibition, % at 12.5 µM; AID 686996, 2013; purified caspase-6, Z-VEID-R110 cleavage fluorescence; actives 0.53% (n = 350,000);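 active = mean inhibition across replicates at least about 35%, with every replicate also reaching that limit, limit read from the data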
# Numbers stand for hits; i = inactive; nt = no result given. Most compounds without a hit are left out; they make up all but 1.8% or so of the library.
SMILES,MBD2 DNA inh,LEDGF integ inh,UHRF1 binding,TDP2 inh,NSD2 HMT inh,Casp6 inh
C[C@@H]1CN([C@H](C)CO)C(=O)c2cc(NC(=O)Nc3ccccc3)ccc2O[C@H]1CN(C)C(=O)Nc1cccc2ccccc12,nt,nt,nt,nt,nt,i
CC(=O)Nc1ccc(NC(=O)C(C)OC(=O)C2(c3ccc(F)cc3)CCCC2)cc1 (stereo not drawn),i,i,i,i,i,i
Cc1cc(C(=O)Nc2cccc3c2O[C@@H](CN(C)Cc2ccc(C(=O)Nc4ccccc4N)cc2)[C@@H](C)CN([C@@H](C)CO)C3=O)n(C)n1,nt,nt,nt,nt,nt,i
Cc1cc(C(=O)N/N=C/c2cc(Br)c(Br)o2)n[nH]1,i,i,i,i,i,54
CCCC(=O)n1nc(-c2cccnc2)nc1NCc1ccc(OC)cc1,i,i,i,i,i,39
CCCC(=O)N1CC2(C1)CN(S(C)(=O)=O)[C@H](CO)c1c2c2ccc(OC)cc2n1C,nt,nt,nt,nt,nt,i
CN(C)c1ccc2c(c1)[C@@H]1C[C@@H](CC(=O)N3CCOCC3)O[C@@H](CO)[C@@H]1O2,nt,nt,nt,nt,nt,55
O=C(Nc1cccc(C(F)(F)F)c1)c1cccc(NS(=O)(=O)c2ccc(O)c(C(=O)O)c2)c1,i,i,i,i,i,39
CN(C)CCN1C(=O)CCC2(C)C1=CCC1C2CCC2(C)C1CCC2(C)O (stereo not drawn),i,i,80,i,i,i
CCCCCNCC(=O)Nc1cc(C(F)(F)F)ccc1OCCOC,i,i,48.5,i,i,i
COc1ccc(OC)c(N/C(=N/c2nc(C)cc(C)n2)NC(C)=O)c1,i,i,i,i,i,53
CC1NC(=O)NC1CCCCCC(=O)NCCc1ccccc1 (stereo not drawn),i,78.2,i,i,nt,i
CN(C)CC#Cc1ccc([C@@H]2[C@H]3CN(C(=O)Nc4cc(F)ccc4F)CCCCN3[C@H]2CO)cc1,nt,nt,nt,nt,nt,i
Nc1c(C(=O)Nc2ccc(Br)cc2)sc2nc(-c3ccco3)ccc12,i,15,i,i,i,nt
C[C@@H]1CN([C@H](C)CO)C(=O)c2cc(NC(=O)Nc3cccc4ccccc34)ccc2O[C@@H](C)CCCCO[C@H]1CN(C)Cc1ccccc1,nt,nt,nt,nt,nt,i
O=C(CN1C(=O)/C(=C/c2ccco2)SC1=S)NC1CCS(=O)(=O)C1 (stereo not drawn),i,55,52,i,i,49
Cc1noc(C)c1S(=O)(=O)Nc1cccc2c1O[C@H](CN(C)C(=O)Nc1ccc3c(c1)OCO3)[C@H](C)CN([C@@H](C)CO)C2=O,nt,nt,nt,nt,nt,i
CC(C)(O)c1cn([C@@H]2C[C@@H]3O[C@H](CO)CC[C@@H]3O[C@@H]2CCc2ccc(-c3cccnc3)cc2)nn1,nt,nt,nt,nt,nt,i
NC(=O)c1ccc(N=C2C(=O)Nc3ccc([N+](=O)[O-])cc32)cc1,i,i,i,44.1,nt,i
O=C(Nc1ccc2c(c1)[C@H]1C[C@H](CC(=O)N3CCCCC3)O[C@@H](CO)[C@H]1O2)Nc1ccccc1F,nt,nt,nt,nt,nt,36
C[C@H]1CN([C@@H](C)CO)C(=O)Cc2cc(NS(=O)(=O)c3ccccc3)ccc2O[C@@H]1CN(C)CC1CCCCC1,nt,nt,nt,nt,nt,i
C[C@H](CO)N1C[C@H](C)[C@@H](CN(C)Cc2ccc(C(=O)O)cc2)Oc2ccc(NC(=O)Nc3ccc(F)cc3)cc2C1=O,nt,nt,nt,nt,nt,i
CC(C)NC(=O)N(C)C[C@H]1Oc2c(NS(=O)(=O)c3ccc(F)cc3)cccc2C(=O)N([C@H](C)CO)C[C@H]1C,nt,nt,nt,nt,nt,i
O=c1cc(CSc2nnc(-c3cccs3)o2)c2c(ccc3ccccc32)o1,nt,nt,nt,nt,i,nt
Cc1ccc2oc(-c3ccco3)cc(=O)c2c1,i,i,i,i,i,i
SMILES,MBD2 DNA inh,LEDGF integ inh,UHRF1 binding,TDP2 inh,NSD2 HMT inh,Casp6 inh
Nc1ncnc(NCc2ccc(F)cc2)c1[N+](=O)[O-],i,i,i,i,i,i
CN(C)CCNC(=O)c1cccc2nc3c(ccc4ccccc43)nc12,31,i,i,i,i,i
Cc1noc(C)c1S(=O)(=O)N(C)C[C@@H]1OCCCC[C@@H](C)Oc2ccc(NC(=O)Nc3cccc4ccccc34)cc2C(=O)N([C@@H](C)CO)C[C@H]1C,nt,nt,nt,nt,nt,i
CCN(CCO)Cc1csc2cccc(Br)c12,i,i,i,i,i,nt
CC(C)c1cn(CC[C@H]2CC[C@H](NS(=O)(=O)Cc3ccccc3)[C@@H](CO)O2)nn1,nt,nt,nt,nt,nt,i
COc1cc2c(cc1OC)C(C1C(=O)CC(C)CC1=O)N(C(=O)CCl)CC2 (stereo not drawn),i,i,32,i,i,i
O=C(Nc1cccc(F)c1)N1CC(=O)N2[C@H](CO)[C@H](c3ccc(C#CCC4CCCC4)cc3)[C@@H]2C1,nt,nt,nt,nt,nt,i
CC[C@@]12C(=O)N(c3ccccc3)C(=O)N1[C@H](c1cccc(C)c1)[C@@H]1C(=O)N(Cc3ccccc3)C(=O)[C@@H]12,i,i,24.0,i,nt,i
CN1c2ccc(Br)cc2[C@@H]2[C@@H](CCN2S(=O)(=O)c2cccc(F)c2)[C@H]1CO,nt,nt,nt,nt,nt,i
NC(=O)c1ccc(NC(=O)COC(=O)c2cc3c(s2)CCC3)cc1,i,i,i,i,i,i
CCOC(=O)C1CCCN(C(=O)Nc2c(-c3ccccc3)noc2C)C1 (stereo not drawn),i,i,31.7,i,i,i
O=C(C[C@@H]1C[C@@H]2c3cc(NC(=O)C4CCOCC4)ccc3O[C@@H]2[C@H](CO)O1)NCc1ccc(Oc2ccccc2)cc1,nt,nt,nt,nt,nt,i
CCn1cc(CCCC(=O)NCc2ccccc2OC)c2ccccc21,i,i,i,i,i,i
Cn1c(=O)[nH]c(=O)c2[nH]c(NCCCN3CCOCC3)nc21,i,i,23.0,i,nt,nt
COCCCNC(=S)N1CCN(c2nc(-c3ccc(F)cc3)cs2)CC1,i,i,65,i,i,i
O=C(C[C@H]1C=C[C@@H](NC(=O)C2CCC2)[C@H](CO)O1)NC1CCC1,nt,nt,nt,nt,nt,i
Cc1nnc(SCC(C)C)[nH]c1=O,i,i,22,i,i,nt
O=C(/C=C/c1cccc([N+](=O)[O-])c1)NCCc1ccc(F)cc1,i,i,38,i,i,nt
CC(CNC(=O)CCc1nnc(CCC2CCCCC2)o1)c1ccccc1 (stereo not drawn),i,i,33,i,i,i
O=C(CCNC(=O)c1ccccc1Cl)NNC(=O)c1ccccc1O,i,i,34,i,i,i
C[C@H]1CCCCO[C@H](CN(C)C(=O)c2ccccc2)[C@@H](C)CN([C@@H](C)CO)C(=O)c2cc(NC(=O)Nc3ccc(F)cc3)ccc2O1,nt,nt,nt,nt,nt,i
O=S(=O)(c1ccc(Br)cc1)n1c(Cc2ccccc2)nc2ccccc21,i,i,i,i,i,i
CCC1(C)Cc2c(C#N)c(N)n(-c3ccccc3)c(=S)c2CO1 (stereo not drawn),i,i,i,i,i,36
CC(C)CN1CCC(CN2CCNC(=O)C2=O)CC1,i,i,i,i,nt,36
CO[C@@H]1CN(C)C(=O)c2cc(NC(=O)C3CC3)ccc2OC[C@@H](C)N(C(=O)c2cccnc2)C[C@@H]1C,nt,nt,nt,nt,nt,i
